Source: ChEMBL document CHEMBL4138085, “Design, synthesis and antimicrobial evaluation of novel benzimidazole-incorporated sulfonamide analogues” (Eur J Med Chem, 2017)
Values after ≈ are worked out from the molar mass of the structure shown.

How the values were obtained:
Cyberlindnera jadinii = experiment: Antifungal activity against Candida utilis after 24 hrs by NCCLS two fold broth microdilution method; type: functional; settings: Williopsis jadinii
How it was run: (§1)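 Two-fold serial microdilution following NCCLS. A spore suspension in sterile distilled water was prepared from one-day-old cultures grown on Sabouraud agar and adjusted to a final 1–5 × 10^3 spores/mL. DMSO stocks were diluted in RPMI 1640 to eleven concentrations (0.5–512 µg/mL), inoculated and held at 35 °C for 24 h. Growth was read visually and spectrophotometrically, MIC was the lowest concentration with complete inhibition, and runs were in triplicate.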

Staphylococcus aureus [1] = experiment: Antibacterial activity against methicillin-resistant Staphylococcus aureus N315 after 24 hrs by NCCLS two fold broth microdilution method; type: functional; settings: N315, 24 h
How it was run: (§2)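 Two-fold serial broth microdilution per NCCLS. Chloromycin and norfloxacin as reference drugs; DMSO with inoculum, no drug, as solvent control. Incubation 37 °C for 24 h. Growth read visually and spectrophotometrically. MIC is the lowest concentration completely inhibiting growth; triplicate.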

Candida albicans = experiment: Antifungal activity against Candida albicans ATCC 76615 after 24 hrs by NCCLS two fold broth microdilution method; type: functional; settings: ATCC 76615, 24 h; how it was run: as §1
Saccharomyces cerevisiae = experiment: Antifungal activity against Saccharomyces cerevisiae after 24 hrs by NCCLS two fold broth microdilution method; type: functional; how it was run: as §1
Staphylococcus aureus [2] = experiment: Antibacterial activity against Staphylococcus aureus ATCC 25923 after 24 hrs by NCCLS two fold broth microdilution method; type: functional; settings: ATCC 25923, 24 h
How it was run: (§3)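 Two-fold serial broth microdilution in 96-well plates following NCCLS. Compounds were dissolved in DMSO as stocks, then diluted in Mueller–Hinton broth to final concentrations of 0.5–512 µg/mL. Plates were inoculated and incubated at 37 °C for 24 h, with growth read visually and spectrophotometrically. MIC was taken as the lowest concentration giving complete growth inhibition. Run in triplicate, with a DMSO-plus-inoculum solvent control.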

Escherichia coli = experiment: Antibacterial activity against Escherichia coli ATCC 8099 after 24 hrs by NCCLS two fold broth microdilution method; type: functional; settings: ATCC 8099, 24 h
How it was run: as §3, with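 “NCCLS.” for “NCCLS. Compounds were dissolved in DMSO as stocks, then diluted in Mueller–Hinton broth to final concentrations of 0.5–512 µg/mL.”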

Pseudomonas aeruginosa = experiment: Antibacterial activity against Pseudomonas aeruginosa ATCC 27853 after 24 hrs by NCCLS two fold broth microdilution method; type: functional; settings: ATCC 27853, 24 h
How it was run: as §3, with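 “NCCLS.” for “NCCLS. Compounds were dissolved in DMSO as stocks, then diluted in Mueller–Hinton broth to final concentrations of 0.5–512 µg/mL.”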

Bacillus = experiment: Antibacterial activity against Bacillus proteus ATCC 13315 after 24 hrs by NCCLS two fold broth microdilution method; type: functional; settings: ATCC 13315, 24 h; how it was run: as §3
Salmonella typhi = experiment: Antibacterial activity against Bacillus typhi after 24 hrs by NCCLS two fold broth microdilution method; type: functional, Salmonella enterica subsp. enterica serovar Typhi; settings: Salmonella enterica
How it was run: as §2, with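 “NCCLS. DMSO stocks diluted in Mueller–Hinton broth to 512, 256, 128, 64, 32, 16, 8, 4, 2, 1, 0.5 µg/mL.” for “NCCLS.”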

Micrococcus luteus = experiment: Antibacterial activity against Micrococcus luteus ATCC 4698 after 24 hrs by NCCLS two fold broth microdilution method; type: functional; settings: NCTC 2665, 24 h; how it was run: as §3
Aspergillus flavus = experiment: Antifungal activity against Aspergillus flavus after 24 hrs by NCCLS two fold broth microdilution method; type: functional; how it was run: as §1
Bacillus subtilis = experiment: Antibacterial activity against Bacillus subtilis ATCC 21216 after 24 hrs by NCCLS two fold broth microdilution method; type: functional; settings: ATCC 21216, 24 h; how it was run: as §3
Pichia norvegensis = experiment: Antifungal activity against Candida mycoderma after 24 hrs by NCCLS two fold broth microdilution method; type: functional

Row | SMILES | MIC (Cyberlindnera jadinii) | MIC (Staphylococcus aureus [1]) | MIC (Candida albicans) | MIC (Saccharomyces cerevisiae) | MIC (Staphylococcus aureus [2]) | MIC (Escherichia coli) | MIC (Pseudomonas aeruginosa) | MIC (Bacillus) | MIC (Salmonella typhi) | MIC (Micrococcus luteus) | MIC (Aspergillus flavus) | MIC (Bacillus subtilis) | MIC (Pichia norvegensis)
1 | Nc1ccc(S(=O)(=O)Cc2nc3ccccc3n2Cc2ccc(Cl)cc2)cc1 | 32 mg/L (≈ 77.7 µM) | 256 mg/L (≈ 621 µM) | 256 mg/L (≈ 621 µM) | 64 mg/L (≈ 155 µM) | 256 mg/L (≈ 621 µM) | 64 mg/L (≈ 155 µM) | 256 mg/L (≈ 621 µM) | 256 mg/L (≈ 621 µM) | 512 mg/L (≈ 1240 µM) | 8 mg/L (≈ 19.4 µM) | 128 mg/L (≈ 311 µM) | 8 mg/L (≈ 19.4 µM) | 16 mg/L (≈ 38.8 µM)
2 | CCCn1c(CS(=O)(=O)c2ccc(N)cc2)nc2ccccc21 | 64 mg/L (≈ 194 µM) | 128 mg/L (≈ 389 µM) | 64 mg/L (≈ 194 µM) | 32 mg/L (≈ 97.1 µM) | 256 mg/L (≈ 777 µM) | 64 mg/L (≈ 194 µM) | 256 mg/L (≈ 777 µM) | 256 mg/L (≈ 777 µM) | 32 mg/L (≈ 97.1 µM) | 256 mg/L (≈ 777 µM) | 8 mg/L (≈ 24.3 µM) | 32 mg/L (≈ 97.1 µM) | 4 mg/L (≈ 12.1 µM)
3 | CCCCCn1c(CS(=O)(=O)c2ccc(N)cc2)nc2ccccc21 | 512 mg/L (≈ 1430 µM) | 512 mg/L (≈ 1430 µM) | 512 mg/L (≈ 1430 µM) | 128 mg/L (≈ 358 µM) | 512 mg/L (≈ 1430 µM) | 512 mg/L (≈ 1430 µM) | 512 mg/L (≈ 1430 µM) | 512 mg/L (≈ 1430 µM) | 512 mg/L (≈ 1430 µM) | 256 mg/L (≈ 716 µM) | 256 mg/L (≈ 716 µM) | 512 mg/L (≈ 1430 µM) | 512 mg/L (≈ 1430 µM)
4 | CCCCCCCCCCCCCCCCCCn1c(CS(=O)(=O)c2ccc(N)cc2)nc2ccccc21 | 512 mg/L (≈ 948 µM) | 512 mg/L (≈ 948 µM) | 512 mg/L (≈ 948 µM) | 64 mg/L (≈ 119 µM) | 512 mg/L (≈ 948 µM) | 512 mg/L (≈ 948 µM) | 512 mg/L (≈ 948 µM) | 512 mg/L (≈ 948 µM) | 512 mg/L (≈ 948 µM) | 256 mg/L (≈ 474 µM) | 512 mg/L (≈ 948 µM) | 512 mg/L (≈ 948 µM) | 64 mg/L (≈ 119 µM)
5 | CCCCCCn1c(CS(=O)(=O)c2ccc(NC(C)=O)cc2)nc2ccccc21 | 512 mg/L (≈ 1240 µM) | 512 mg/L (≈ 1240 µM) | 512 mg/L (≈ 1240 µM) | 512 mg/L (≈ 1240 µM) | 512 mg/L (≈ 1240 µM) | 512 mg/L (≈ 1240 µM) | 512 mg/L (≈ 1240 µM) | 256 mg/L (≈ 619 µM) | 512 mg/L (≈ 1240 µM) | 256 mg/L (≈ 619 µM) | 512 mg/L (≈ 1240 µM) | 128 mg/L (≈ 310 µM) | 512 mg/L (≈ 1240 µM)
6 | CCCn1c(CS(=O)(=O)c2ccc(NC(C)=O)cc2)nc2ccccc21 | 64 mg/L (≈ 172 µM) | 64 mg/L (≈ 172 µM) | 64 mg/L (≈ 172 µM) | 16 mg/L (≈ 43.1 µM) | 128 mg/L (≈ 345 µM) | 128 mg/L (≈ 345 µM) | 128 mg/L (≈ 345 µM) | 64 mg/L (≈ 172 µM) | 32 mg/L (≈ 86.1 µM) | 256 mg/L (≈ 689 µM) | 128 mg/L (≈ 345 µM) | 16 mg/L (≈ 43.1 µM) | 16 mg/L (≈ 43.1 µM)
7 | CC(=O)Nc1ccc(S(=O)(=O)Cc2nc3ccccc3n2Cc2ccccc2F)cc1 | 32 mg/L (≈ 73.1 µM) | 128 mg/L (≈ 293 µM) | 256 mg/L (≈ 585 µM) | 512 mg/L (≈ 1170 µM) | 512 mg/L (≈ 1170 µM) | 256 mg/L (≈ 585 µM) | 128 mg/L (≈ 293 µM) | 128 mg/L (≈ 293 µM) | 64 mg/L (≈ 146 µM) | 32 mg/L (≈ 73.1 µM) | 64 mg/L (≈ 146 µM) | 64 mg/L (≈ 146 µM) | 512 mg/L (≈ 1170 µM)
8 | Nc1ccc(S(=O)(=O)Cc2nc3ccccc3n2Cc2cccc(Cl)c2)cc1 | 512 mg/L (≈ 1240 µM) | 512 mg/L (≈ 1240 µM) | 512 mg/L (≈ 1240 µM) | 256 mg/L (≈ 621 µM) | 32 mg/L (≈ 77.7 µM) | 32 mg/L (≈ 77.7 µM) | 256 mg/L (≈ 621 µM) | 256 mg/L (≈ 621 µM) | 512 mg/L (≈ 1240 µM) | 256 mg/L (≈ 621 µM) | 16 mg/L (≈ 38.8 µM) | 512 mg/L (≈ 1240 µM) | 512 mg/L (≈ 1240 µM)
9 | OC(Cn1cncn1)(Cn1cncn1)c1ccc(F)cc1F [FLUCONAZOLE] | 8 mg/L (≈ 26.1 µM) |  | 1 mg/L (≈ 3.27 µM) | 16 mg/L (≈ 52.2 µM) |  |  |  |  |  |  | 256 mg/L (≈ 836 µM) |  | 4 mg/L (≈ 13.1 µM)
10 | CCn1cc(C(=O)O)c(=O)c2cc(F)c(N3CCNCC3)cc21 [NORFLOXACIN] |  | 1 mg/L (≈ 3.13 µM) |  |  | 8 mg/L (≈ 25.1 µM) | 1 mg/L (≈ 3.13 µM) | 1 mg/L (≈ 3.13 µM) | 4 mg/L (≈ 12.5 µM) | 1 mg/L (≈ 3.13 µM) | 1 mg/L (≈ 3.13 µM) |  | 2 mg/L (≈ 6.26 µM) | 
11 | O=C(N[C@H](CO)[C@H](O)c1ccc([N+](=O)[O-])cc1)C(Cl)Cl [CHLORAMPHENICOL] |  |  |  |  | 8 mg/L (≈ 24.8 µM) |  |  | 32 mg/L (≈ 99 µM) | 32 mg/L (≈ 99 µM) | 8 mg/L (≈ 24.8 µM) |  | 32 mg/L (≈ 99 µM) | 
